Assays:
[1] = Hydroxyl radical-scavenging assay; type: biochemical; settings: ED50 <20 μM considered active
How it was run: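 In vitro scavenging assay run on the solvent partitions of the methanolic root-bark extract (hexanes, CHCl3, EtOAc, n-BuOH) and on pure isolates, with a positive control. ED50 is the concentration that scavenges hydroxyl radicals by 50%.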

NF-κB p65 = NF-κB p65 (Homo sapiens, UniProt Q04206); assay: NF-κB p65 inhibition assay; type: cell-based
[2] = system: HT-29 human colon cancer cell line; assay: Cytotoxicity against HT-29 cell line; type: cell-based; settings: HT-29, read-out: cytotoxicity IC50 (concentration inhibiting HT-29 cell growth by 50%)
How it was run: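 Pure isolates were tested against HT-29 human colon cancer cells, with a positive control. IC50 is the concentration that inhibits HT-29 cell growth by 50%, and an IC50 below 10 μM is counted as active.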

Sequence of NF-κB p65 (Q04206 whole entry): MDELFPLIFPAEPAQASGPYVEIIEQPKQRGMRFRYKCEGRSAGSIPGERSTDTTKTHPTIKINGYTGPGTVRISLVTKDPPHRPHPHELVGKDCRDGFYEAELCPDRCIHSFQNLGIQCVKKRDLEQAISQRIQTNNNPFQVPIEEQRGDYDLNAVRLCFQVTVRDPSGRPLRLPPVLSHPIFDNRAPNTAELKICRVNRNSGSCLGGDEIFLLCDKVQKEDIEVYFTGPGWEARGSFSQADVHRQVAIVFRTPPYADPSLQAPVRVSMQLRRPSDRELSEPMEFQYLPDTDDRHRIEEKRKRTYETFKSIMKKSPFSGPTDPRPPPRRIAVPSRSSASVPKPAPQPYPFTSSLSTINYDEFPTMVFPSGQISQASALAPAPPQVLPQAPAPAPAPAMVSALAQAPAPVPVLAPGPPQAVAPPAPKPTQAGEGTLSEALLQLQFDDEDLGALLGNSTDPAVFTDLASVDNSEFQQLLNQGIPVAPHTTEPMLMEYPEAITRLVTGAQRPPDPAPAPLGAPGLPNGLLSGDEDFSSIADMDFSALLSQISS

Row | SMILES | hydroxy radical-scavenging ED50 (concentration scavenging hydroxyl radical by 50%) [1] | other results
1 | C=CC(C)(C)c1cc2cc(-c3ccc(O)cc3O)c(=O)oc2cc1O [compound 4, 7-hydroxy-6-(2-methylbut-3-en-2-yl)-2′,4′-dihydroxy-3-phenylcoumarin] | 2.6 µM | NF-κB p65 inhibitory activity retained relative to compound 1 (NF-κB p65; fraction of the activity of 1): one-tenth
2 | CC1(C)c2cc(CC(=O)c3ccc(O)cc3O)c(O)cc2OC1CO (stereo not drawn) [compound 9, 2,4-dihydroxy-2′-dihydroxy-5′-(2,4′-epoxy-3-methylbut-1-ol-3-yl)deoxybenzoin] | 1.0 µM | –
3 | C=CC(C)(CO)c1cc(CC(=O)c2ccc(O)cc2O)c(O)cc1O (stereo not drawn) [compound 11, 2,4-dihydroxy-2′,4′-dihydroxy-5′-(1-hydroxy-2-methylbut-3-en-2-yl)deoxybenzoin] | 0.63 µM | IC50 (NF-κB p65): > 20 µM; IC50 [2]: > 10 µM
4 | O=c1c(O)c(-c2ccc(O)c(O)c2)oc2cc(O)cc(O)c12 [quercetin, reference compound] | 1.2 µM | –
5 | C=CC(C)(CO)c1cc2cc(-c3ccc(O)cc3O)c(=O)oc2cc1O (stereo not drawn) [compound 7, 7-hydroxy-6-(1-hydroxy-2-methylbut-3-en-2-yl)-2′,4′-dihydroxy-3-phenylcoumarin] | >20 µM | –
6 | C=CC(C)(O)Cc1cc(CC(=O)c2ccc(O)cc2O)c(O)cc1O (stereo not drawn) [compound 10, 2,4-dihydroxy-2′,4′-dihydroxy-5′-(2-hydroxy-2-methylbut-3-en-1-yl)deoxybenzoin] | 0.60 µM | IC50 (NF-κB p65): > 20 µM; IC50 [2]: > 10 µM
7 | C=CC(C)(C)c1cc(C(=O)c2c(-c3cc(-c4cc5cc(C(C)(C)C=C)c(O)cc5oc4=O)c(O)cc3O)oc3cc(O)ccc23)c(O)cc1O [compound 1, sphenostylisin A] | 0.71 µM | NF-κB inhibitory potency relative to compound 3 (NF-κB p65; times more potency than compound 3): 75 times; NF-κB p65 inhibitory potency relative to the positive control rocaglamide (NF-κB p65; times more potent than rocaglamide): > 10 times
8 | C=CC(C)(CO)c1cc2c(=O)c(-c3ccc(O)cc3O)coc2cc1O (stereo not drawn) [compound 8, 7-hydroxy-6-(1-hydroxy-2-methylbut-3-en-2-yl)-2′,4′-dihydroxyisoflavone] | 2.2 µM | IC50 (NF-κB p65): 0.45 µM; IC50 [2]: > 10 µM
9 | C=CC(C)(O)Cc1cc2cc(-c3ccc(O)cc3O)c(=O)oc2cc1O (stereo not drawn) [compound 6, 7-hydroxy-6-(2-hydroxy-2-methylbut-3-en-1-yl)-2′,4′-dihydroxy-3-phenylcoumarin] | >20 µM | –
10 | C=CC(C)(C)c1cc2c(cc1O)OC[C@H](c1cc(-c3oc4cc(O)ccc4c3C(=O)c3cc(C(C)(C)C=C)c(O)cc3O)c(O)cc1O)C2 [compound 3, sphenostylisin C] | 0.94 µM | –
11 | C=CC(C)(C)c1cc(-c2oc3cc(O)ccc3c2Cc2cc(-c3cc4cc(C(C)(C)C=C)c(O)cc4oc3=O)c(O)cc2O)c(O)cc1O [compound 2, sphenostylisin B] | 0.73 µM | –
12 | CC1(C)c2cc3cc(-c4ccc(O)cc4O)c(=O)oc3cc2OC1CO (stereo not drawn) [compound 5, 6-(2,7-epoxy-3-methylbut-1-ol-3-yl)-2′,4′-dihydroxy-3-phenylcoumarin] | 18.5 µM | –
